Data on 2 compounds can be found in ChEMBL document CHEMBL3864121, “Development of ebsulfur analogues as potent antibacterials against methicillin-resistant Staphylococcus aureus” (Bioorg Med Chem, 2016).

Values after ≈ are worked out from the molar mass of the structure shown. Active and inactive are the calls of the source. The calls are words filed in the database; no cut-off is given here.

Data set [1] deals with Staphylococcus epidermidis RP62A. The experiment in a line: Inhibition of thioredoxin reductase in Staphylococcus epidermidis ATCC 35984 assessed as induction of ROS production at 1 to 4 times MIC measured after 1 hr by DCFH-DA staining-based fluorescence microscopic analysis. Summed up: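 Untreated cells served as the negative control and 1 mM H2O2 as the positive control. Cells were stained with DCFH-DA (40 µg/mL) and ROS were visualized by fluorescence microscopy.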

Data set [2] relates to Staphylococcus aureus. The experiment in a line: Antibacterial activity against methicillin-resistant Staphylococcus aureus S22 using 1 10^6CFU/ml measured after overnight incubation by broth double-dilution method. It is filed as functional.
The next data set is filed under the species Mus musculus. The experiment in a line: Cytotoxicity against mouse RBCs assessed as hemolysis at 0.24 to 31.2 ug/ml measured after 1 hr. The class given is toxicity. The settings on record: erythrocyte. Summed up:
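Murine red blood cells were exposed to compounds at various concentrations, with amikacin as a control. Percent hemolysis was scored against untreated cells (0%) and 1% Triton X (100%).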

Data set [3] deals with Staphylococcus aureus. As to the kind of experiment: Antibiofilm activity against methicillin-sensitive Staphylococcus aureus ATCC 6538 assessed as reduction of biofilm at […] ug/ml measured after 24 hrs by crystal violet staining based method relative to control. The class given is functional. More on the design: scale not given: the % may be the effect or the level left.

Data set [4] in a line: Cytotoxicity against mouse RBCs assessed as hemolysis up to […] measured after 1 hr. The note with it: mouse red blood cells, read-out: Activity. It is filed as toxicity, Erythrocyte.
Data set [5] has as its system Staphylococcus aureus. The experiment in a line: Bacteriostatic activity against methicillin-resistant Staphylococcus aureus S22 at MIC measured up to 3 to 6 hrs by time kill analysis. The class given is functional.
Data set [6] deals with Staphylococcus aureus. The experiment in a line: Bacteriostatic activity against methicillin-resistant Staphylococcus aureus S22 at 0.5 times MIC measured up to 3 to 6 hrs by time kill analysis. The class given is functional.
The subject of data set [7] is Staphylococcus aureus. As to the kind of experiment: Bacteriostatic activity against methicillin-resistant Staphylococcus aureus S22 at 4 times MIC measured after 24 hrs by time kill analysis. The class given is functional.
Data set [8] concerns Staphylococcus epidermidis. As to the kind of experiment: Antibacterial activity against Staphylococcus epidermidis ATCC 35984 measured after overnight incubation by broth double-dilution method. The note with it: RP62A. It is filed as functional. The gist of the method: (§1)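 MIC by broth double-dilution in Mueller-Hinton medium. Re-testing at the time-kill inoculum used 1×10^6 CFU/mL.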

For data set [9], the system named is Staphylococcus aureus. The experiment in a line: Antibacterial activity against methicillin-resistant Staphylococcus aureus C2 measured after overnight incubation by broth double-dilution method. It is filed as functional. The gist of the method:
(§2)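 MIC by broth double-dilution in liquid Mueller-Hinton medium. Values are reported in µg/mL.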

A further data set has as its system Enterococcus. As to the kind of experiment: Antibacterial activity against Vancomycin-resistant Enterococcus measured after overnight incubation by broth double-dilution method. The class given is functional. The gist of the method: as §2
A further data set relates to Listeria monocytogenes. As to the kind of experiment: Antibacterial activity against Listeria monocytogenes ATCC 19115 measured after overnight incubation by broth double-dilution method. The class given is functional. The gist of the method:
as §1

The subject of data set [10] is Staphylococcus aureus. The experiment in a line: Antibacterial activity against methicillin-sensitive Staphylococcus aureus ATCC 25923 measured after overnight incubation by broth double-dilution method. It is filed as functional. Summed up: as §2
The test system of data set [11] is Staphylococcus aureus. The experiment in a line: Antibacterial activity against methicillin-resistant Staphylococcus aureus USA600 measured after overnight incubation by broth double-dilution method. The class given is functional. Summed up:
as §2

Data set [12] concerns Staphylococcus aureus. The experiment in a line: Antibacterial activity against methicillin-resistant Staphylococcus aureus NRS4 measured after overnight incubation by broth double-dilution method. The class given is functional. The gist of the method:
as §2

In data set [13] the test system is Staphylococcus aureus. The experiment in a line: Antibacterial activity against methicillin-resistant Staphylococcus aureus G12 measured after overnight incubation by broth double-dilution method. The class given is functional. Summed up: as §2
Data set [14] relates to Mycolicibacterium smegmatis. As to the kind of experiment: Antibacterial activity against Mycobacterium smegmatis MC2-155 measured after overnight incubation by broth double-dilution method. It is filed as functional. The note with it: str. MC2 155. The gist of the method:
as §2

Data set [15] relates to Staphylococcus aureus. As to the kind of experiment: Antibacterial activity against methicillin-resistant Staphylococcus aureus C7 measured after overnight incubation by broth double-dilution method. It is filed as functional. The gist of the method:
as §2

Data set [16] relates to Staphylococcus aureus. As to the kind of experiment: Antibacterial activity against methicillin-resistant Staphylococcus aureus C19 measured after overnight incubation by broth double-dilution method. The class given is functional. The gist of the method:
as §2

The subject of data set [17] is Staphylococcus aureus. The experiment in a line: Antibacterial activity against methicillin-resistant Staphylococcus aureus USA200 measured after overnight incubation by broth double-dilution method. The class given is functional. The gist of the method: as §2
The test system of data set [18] is Staphylococcus aureus. The experiment in a line: Antibacterial activity against methicillin-resistant Staphylococcus aureus S14 measured after overnight incubation by broth double-dilution method. The class given is functional. Summed up: as §2
Data set [19] relates to Staphylococcus aureus. As to the kind of experiment: Antibacterial activity against methicillin-resistant Staphylococcus aureus USA300 measured after overnight incubation by broth double-dilution method. The class given is functional. Summed up: as §2
The subject of data set [20] is Staphylococcus aureus. The experiment in a line: Antibacterial activity against methicillin-resistant Staphylococcus aureus G6 measured after overnight incubation by broth double-dilution method. It is filed as functional. Summed up:
as §2

Data set [21] has as its system Staphylococcus aureus. The experiment in a line: Antibacterial activity against methicillin-resistant Staphylococcus aureus S24 measured after overnight incubation by broth double-dilution method. The class given is functional. Summed up:
as §2

Data set [22] deals with Staphylococcus aureus. As to the kind of experiment: Antibacterial activity against methicillin-resistant Staphylococcus aureus C14 measured after overnight incubation by broth double-dilution method. The class given is functional. The gist of the method: as §2
Data set [23] relates to Staphylococcus aureus. The experiment in a line: Antibacterial activity against methicillin-resistant Staphylococcus aureus S22 measured after overnight incubation by broth double-dilution method. The class given is functional. The gist of the method:
as §2

The test system of a further data set is Enterococcus faecium. The experiment in a line: Antibacterial activity against Enterococcus faecium BM4105-RF measured after overnight incubation by broth double-dilution method. The class given is functional. Summed up: as §2
In data set [24] the test system is Staphylococcus aureus. As to the kind of experiment: Antibacterial activity against methicillin-resistant Staphylococcus aureus G1 measured after overnight incubation by broth double-dilution method. It is filed as functional. Summed up:
as §2

Data set [25] deals with Staphylococcus aureus. As to the kind of experiment: Antibacterial activity against methicillin-resistant Staphylococcus aureus NRS77 measured after overnight incubation by broth double-dilution method. It is filed as functional. Summed up: as §2
The test system of data set [26] is Staphylococcus aureus. As to the kind of experiment: Antibacterial activity against methicillin-resistant Staphylococcus aureus BRS3 measured after overnight incubation by broth double-dilution method. The class given is functional. Summed up: as §2
Data set [27] has as its system Staphylococcus aureus. As to the kind of experiment: Antibacterial activity against methicillin-resistant Staphylococcus aureus C1 measured after overnight incubation by broth double-dilution method. The class given is functional. The gist of the method: as §2
Data set [28] deals with Staphylococcus aureus. The experiment in a line: Antibacterial activity against methicillin-resistant Staphylococcus aureus G14 measured after overnight incubation by broth double-dilution method. It is filed as functional. The gist of the method:
as §2

Data set [29] concerns Staphylococcus aureus. The experiment in a line: Antibacterial activity against methicillin-resistant Staphylococcus aureus 2 measured after overnight incubation by broth double-dilution method. The class given is functional. The gist of the method: as §2
Data set [30] deals with Staphylococcus aureus. The experiment in a line: Antibacterial activity against methicillin-resistant Staphylococcus aureus NRS51 measured after overnight incubation by broth double-dilution method. The class given is functional. Summed up:
as §2

Data set [31] concerns Staphylococcus aureus. The experiment in a line: Antibacterial activity against methicillin-resistant Staphylococcus aureus 1 measured after overnight incubation by broth double-dilution method. It is filed as functional. The gist of the method:
as §2

Data set [32] concerns Staphylococcus aureus. The experiment in a line: Antibacterial activity against methicillin-resistant Staphylococcus aureus S17 measured after overnight incubation by broth double-dilution method. It is filed as functional. The gist of the method:
as §2

Data set [33] concerns Staphylococcus aureus. As to the kind of experiment: Antibacterial activity against methicillin-sensitive Staphylococcus aureus ATCC 29213 measured after overnight incubation by broth double-dilution method. It is filed as functional. The gist of the method: as §2
For data set [34], the system named is Enterococcus faecalis. As to the kind of experiment: Antibacterial activity against Enterococcus faecalis ATCC 49533 measured after overnight incubation by broth double-dilution method. The class given is functional. Summed up:
as §1

Data set [35] concerns Staphylococcus aureus. As to the kind of experiment: Antibiofilm activity against methicillin-sensitive Staphylococcus aureus ATCC 6538 assessed as reduction of biofilm at 62..5 ug/ml measured after 24 hrs by crystal violet staining based method relative to control. More on the design: scale not given: the % may be the effect or the level left. It is filed as functional.
In data set [36] the test system is Staphylococcus aureus. As to the kind of experiment: Antibacterial activity against methicillin-sensitive Staphylococcus aureus ATCC 6538 measured after overnight incubation by broth double-dilution method. It is filed as functional. Summed up: as §2
The test system of data set [37] is Staphylococcus aureus. As to the kind of experiment: Antibacterial activity against methicillin-resistant Staphylococcus aureus C16 measured after overnight incubation by broth double-dilution method. It is filed as functional. Summed up:
as §2

Data set [38] deals with Enterococcus faecalis. The experiment in a line: Antibacterial activity against Enterococcus faecalis ATCC 29212 measured after overnight incubation by broth double-dilution method. The class given is functional. The gist of the method: as §1
Data set [39] deals with Staphylococcus aureus. As to the kind of experiment: Antibacterial activity against methicillin-resistant Staphylococcus aureus USA100 measured after overnight incubation by broth double-dilution method. The class given is functional. The gist of the method:
as §2

For data set [40], the system named is Staphylococcus aureus. The experiment in a line: Antibacterial activity against methicillin-resistant Staphylococcus aureus ATCC 33591 measured after overnight incubation by broth double-dilution method. It is filed as functional. Summed up:
as §2

For `O=c1c2ccccc2sn1-c1ccccc1`, the result (in data set [1]; in the data set on Staphylococcus aureus [2]; with Staphylococcus aureus [5]; with Staphylococcus aureus [6]; in the data set on Staphylococcus aureus [7]) was Active. For the same compound, the results for the Activity entry in the data set listed under Mus musculus and in the data set on Staphylococcus aureus [3] were “Non-Toxic” and 40%, respectively. Moreover, the hemolysis at 1 h in data set [4] was ≤ 20%.
As a reminder, the MIC is the least concentration at which growth counts as inhibited. Consider `O=c1c2ccccc2sn1-c1ccc(F)cc1`, for which the MIC was 2 mg/L (≈ 8.15 µM) in data set [8]; 3.9 mg/L (≈ 15.9 µM) with Staphylococcus aureus [9]; 2 mg/L (≈ 8.15 µM) in the data set on Enterococcus; 2 mg/L (≈ 8.15 µM) against Listeria monocytogenes; 2 mg/L (≈ 8.15 µM) in the data set on Staphylococcus aureus [10]; 2 mg/L (≈ 8.15 µM) with Staphylococcus aureus [11]. Besides, the MIC in the data set with Staphylococcus aureus [12] turned out to be 3.9 mg/L (≈ 15.9 µM); in the data set with Staphylococcus aureus [13], 2 mg/L (≈ 8.15 µM); in [14], 1 mg/L (≈ 4.08 µM); in the data set on Staphylococcus aureus [15] it was 1 mg/L (≈ 4.08 µM); in the data set with Staphylococcus aureus [16] it was 2 mg/L (≈ 8.15 µM); in the data set on Staphylococcus aureus [17], 3.9 mg/L (≈ 15.9 µM). Also, the MIC against Staphylococcus aureus [18] was ≤ 0.25 mg/L; with Staphylococcus aureus [19], 2 mg/L (≈ 8.15 µM); in the data set with Staphylococcus aureus [20], 3.9 mg/L (≈ 15.9 µM); in the data set with Staphylococcus aureus [21], 2 mg/L (≈ 8.15 µM); in the data set with Staphylococcus aureus [22], 3.9 mg/L (≈ 15.9 µM); in the data set with Staphylococcus aureus [23], 2 mg/L (≈ 8.15 µM). Besides, the MIC against Enterococcus faecium is 31.3 mg/L (≈ 128 µM); in the data set on Staphylococcus aureus [24], 2 mg/L (≈ 8.15 µM); against Staphylococcus aureus [25], 3.9 mg/L (≈ 15.9 µM); against Staphylococcus aureus [26] it was 3.9 mg/L (≈ 15.9 µM); with Staphylococcus aureus [27], 2 mg/L (≈ 8.15 µM); with Staphylococcus aureus [28], 2 mg/L (≈ 8.15 µM). For the same compound, the MIC was 2 mg/L (≈ 8.15 µM) against Staphylococcus aureus [29]; 3.9 mg/L (≈ 15.9 µM) in the data set with Staphylococcus aureus [30]; 3.9 mg/L (≈ 15.9 µM) in the data set with Staphylococcus aureus [31]; 3.9 mg/L (≈ 15.9 µM) in the data set with Staphylococcus aureus [32]; 3.9 mg/L (≈ 15.9 µM) against Staphylococcus aureus [33]; > 125 mg/L against Enterococcus faecalis [34]. For the same compound, the MIC was 3.9 mg/L (≈ 15.9 µM) with Staphylococcus aureus [36]; 3.9 mg/L (≈ 15.9 µM) in the data set with Staphylococcus aureus [37]; 62.5 mg/L (≈ 255 µM) in the data set on Enterococcus faecalis [38]; 2 mg/L (≈ 8.15 µM) in the data set on Staphylococcus aureus [39]; 1 mg/L (≈ 4.08 µM) against Staphylococcus aureus [40]. Further, in the data set with Staphylococcus aureus [35], the Activity turned out to be 10%.
